Assay results as given in ChEMBL document CHEMBL4837210 (Eur J Med Chem, 2021).

How the values were obtained:
Type in all cases: functional
Bacillus subtilis = assay: Antibacterial activity against penicillin-susceptible Bacillus subtilis ATCC 9372 assessed as bacterial growth inhibition incubated for 24 hrs by CLSI protocol based broth microdilution method
Staphylococcus aureus [1] = assay: Antibacterial activity against methicillin-resistant Staphylococcus aureus ATCC 43300 assessed as inhibition of bacterial growth by broth microdilution method; conditions: time 24 hrs
Outline: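 Broth microdilution MIC. A 0.5 McFarland suspension was diluted 10-fold and added at 1.5 × 10⁷ cfu/mL to 2-fold dilutions (0.125–64) in Mueller Hinton broth. Incubated aerobically 24 h at 37 °C. MIC was the lowest concentration with no visible turbidity.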

[2] = system: Staphylococcus epidermidis; assay: Antibacterial activity against penicillin-resistant Staphylococcus epidermidis assessed as inhibition of bacterial growth measured by broth microdilution method; conditions: time 24 hrs
Streptococcus pyogenes [3] = assay: Antibacterial activity against erythromycin-resistant Streptococcus pyogenes 2 assessed as bacterial growth inhibition incubated for 24 hrs by CLSI protocol based broth microdilution method
Streptococcus pyogenes [4] = assay: Antibacterial activity against erythromycin-susceptible Streptococcus pyogenes clinical isolate 1 assessed as bacterial growth inhibition incubated for 24 hrs by CLSI protocol based broth microdilution method
Bacillus pumilus = assay: Antibacterial activity against penicillin-susceptible Bacillus pumilus CMCC 63202 assessed as bacterial growth inhibition by broth dilution method; conditions: time 24 hrs
Outline: (§1)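 Broth microdilution in Mueller Hinton broth. A 0.5 McFarland suspension was diluted tenfold, giving an inoculum of 1.5 × 10⁷ cfu/mL. This was added to 2-fold serial compound dilutions from […]. Plates were incubated aerobically at 37 °C for 24 h. MIC was the lowest concentration with no visible turbidity.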

Staphylococcus aureus [5] = assay: Antibacterial activity against erythromycin-susceptible Staphylococcus aureus ATCC 25923 assessed as bacterial growth inhibition incubated for 24 hrs by CLSI protocol based broth microdilution method
Escherichia coli = assay: Antibacterial activity against penicillin-susceptible Escherichia coli ATCC 25922 assessed as inhibition of bacterial growth measured by broth microdilution method; conditions: time 24 hrs; outline: as §1
Pseudomonas aeruginosa = assay: Antibacterial activity against penicillin-susceptible Pseudomonas aeruginosa ATCC27853 assessed as bacterial growth inhibition incubated for 24 hrs by CLSI protocol based broth microdilution method
Staphylococcus aureus [6] = assay: Antibacterial activity against Staphylococcus aureus assessed as inhibition of bacterial growth measured by broth microdilution method; conditions: time 24 hrs; outline: as §1

C[n+]1c2ccccc2c(Nc2ccccc2-c2ccccc2)c2ccccc21.[Cl-]
MIC (Bacillus subtilis): > 64 µg/mL
MIC (Staphylococcus aureus [1]): > 64 µg/mL
MIC [2]: > 64 µg/mL
MIC (Streptococcus pyogenes [3]): > 64 µg/mL
MIC (Streptococcus pyogenes [4]): > 64 µg/mL
MIC (Bacillus pumilus): > 64 µg/mL
MIC (Staphylococcus aureus [5]): > 64 µg/mL
MIC (Escherichia coli): > 64 µg/mL
MIC (Pseudomonas aeruginosa): > 64 µg/mL
MIC (Staphylococcus aureus [6]): > 64 µg/mL

C[n+]1c2ccccc2c(NC2CCCCC2)c2ccccc21.[Cl-]
MIC (Bacillus subtilis): 32 µg/mL
MIC (Staphylococcus aureus [1]): > 64 µg/mL
MIC [2]: > 64 µg/mL
MIC (Streptococcus pyogenes [3]): 64 µg/mL
MIC (Streptococcus pyogenes [4]): > 64 µg/mL
MIC (Bacillus pumilus): > 64 µg/mL
MIC (Staphylococcus aureus [5]): > 64 µg/mL
MIC (Escherichia coli): > 64 µg/mL
MIC (Pseudomonas aeruginosa): > 64 µg/mL
MIC (Staphylococcus aureus [6]): > 64 µg/mL

COc1ccccc1Nc1c2ccccc2[n+](C)c2ccccc12.[Cl-]
MIC (Bacillus subtilis): > 64 µg/mL
MIC (Staphylococcus aureus [1]): > 64 µg/mL
MIC [2]: > 64 µg/mL
MIC (Streptococcus pyogenes [3]): > 64 µg/mL
MIC (Streptococcus pyogenes [4]): > 64 µg/mL
MIC (Bacillus pumilus): > 64 µg/mL
MIC (Staphylococcus aureus [5]): > 64 µg/mL
MIC (Escherichia coli): > 64 µg/mL
MIC (Pseudomonas aeruginosa): > 64 µg/mL
MIC (Staphylococcus aureus [6]): > 64 µg/mL

Cc1ccc(Nc2c3ccccc3[n+](C)c3ccccc23)c(C)c1.[Cl-]
MIC (Bacillus subtilis): > 64 µg/mL
MIC (Staphylococcus aureus [1]): > 64 µg/mL
MIC [2]: > 64 µg/mL
MIC (Streptococcus pyogenes [3]): > 64 µg/mL
MIC (Streptococcus pyogenes [4]): > 64 µg/mL
MIC (Bacillus pumilus): > 64 µg/mL
MIC (Staphylococcus aureus [5]): > 64 µg/mL
MIC (Escherichia coli): > 64 µg/mL
MIC (Pseudomonas aeruginosa): > 64 µg/mL
MIC (Staphylococcus aureus [6]): > 64 µg/mL

C[n+]1c2ccccc2c(Nc2ccc(F)cc2F)c2ccccc21.[Cl-]
MIC (Bacillus subtilis): > 64 µg/mL
MIC (Staphylococcus aureus [1]): > 64 µg/mL
MIC [2]: > 64 µg/mL
MIC (Streptococcus pyogenes [3]): > 64 µg/mL
MIC (Streptococcus pyogenes [4]): > 64 µg/mL
MIC (Bacillus pumilus): > 64 µg/mL
MIC (Staphylococcus aureus [5]): > 64 µg/mL
MIC (Escherichia coli): > 64 µg/mL
MIC (Pseudomonas aeruginosa): > 64 µg/mL
MIC (Staphylococcus aureus [6]): > 64 µg/mL

C[n+]1c2ccccc2c(Nc2ccccn2)c2ccccc21.[Cl-]
MIC (Bacillus subtilis): 64 µg/mL
MIC (Staphylococcus aureus [1]): > 64 µg/mL
MIC [2]: > 64 µg/mL
MIC (Streptococcus pyogenes [3]): > 64 µg/mL
MIC (Streptococcus pyogenes [4]): > 64 µg/mL
MIC (Bacillus pumilus): > 64 µg/mL
MIC (Staphylococcus aureus [5]): > 64 µg/mL
MIC (Escherichia coli): > 64 µg/mL
MIC (Pseudomonas aeruginosa): > 64 µg/mL
MIC (Staphylococcus aureus [6]): > 64 µg/mL

C[n+]1c2ccccc2c(-c2ccc(C=O)cc2)c2ccccc21.[I-]
MIC (Bacillus subtilis): > 64 µg/mL
MIC (Staphylococcus aureus [1]): > 64 µg/mL
MIC [2]: > 64 µg/mL
MIC (Streptococcus pyogenes [3]): > 64 µg/mL
MIC (Streptococcus pyogenes [4]): 64 µg/mL
MIC (Bacillus pumilus): > 64 µg/mL
MIC (Staphylococcus aureus [5]): 64 µg/mL
MIC (Escherichia coli): > 64 µg/mL
MIC (Pseudomonas aeruginosa): > 64 µg/mL
MIC (Staphylococcus aureus [6]): > 64 µg/mL

CCc1ccccc1Nc1c2ccccc2[n+](C)c2ccccc12.[Cl-]
MIC (Bacillus subtilis): > 64 µg/mL
MIC (Staphylococcus aureus [1]): > 64 µg/mL
MIC [2]: > 64 µg/mL
MIC (Streptococcus pyogenes [3]): > 64 µg/mL
MIC (Streptococcus pyogenes [4]): > 64 µg/mL
MIC (Bacillus pumilus): > 64 µg/mL
MIC (Staphylococcus aureus [5]): > 64 µg/mL
MIC (Escherichia coli): > 64 µg/mL
MIC (Pseudomonas aeruginosa): > 64 µg/mL
MIC (Staphylococcus aureus [6]): > 64 µg/mL

COc1ccc(Nc2c3ccccc3[n+](C)c3ccccc23)c(OC)c1.[Cl-]
MIC (Bacillus subtilis): > 64 µg/mL
MIC (Staphylococcus aureus [1]): > 64 µg/mL
MIC [2]: > 64 µg/mL
MIC (Streptococcus pyogenes [3]): > 64 µg/mL
MIC (Streptococcus pyogenes [4]): > 64 µg/mL
MIC (Bacillus pumilus): > 64 µg/mL
MIC (Staphylococcus aureus [5]): > 64 µg/mL
MIC (Escherichia coli): > 64 µg/mL
MIC (Pseudomonas aeruginosa): > 64 µg/mL
MIC (Staphylococcus aureus [6]): > 64 µg/mL

C[n+]1c2ccccc2c(Nc2ccc(Cl)cc2Cl)c2ccccc21.[Cl-]
MIC (Bacillus subtilis): > 64 µg/mL
MIC (Staphylococcus aureus [1]): > 64 µg/mL
MIC [2]: > 64 µg/mL
MIC (Streptococcus pyogenes [3]): > 64 µg/mL
MIC (Streptococcus pyogenes [4]): > 64 µg/mL
MIC (Bacillus pumilus): > 64 µg/mL
MIC (Staphylococcus aureus [5]): > 64 µg/mL
MIC (Escherichia coli): > 64 µg/mL
MIC (Pseudomonas aeruginosa): > 64 µg/mL
MIC (Staphylococcus aureus [6]): > 64 µg/mL

C[n+]1c2ccccc2c(Nc2ccccc2C(F)(F)F)c2ccccc21.[Cl-]
MIC (Bacillus subtilis): > 64 µg/mL
MIC (Staphylococcus aureus [1]): > 64 µg/mL
MIC [2]: > 64 µg/mL
MIC (Streptococcus pyogenes [3]): > 64 µg/mL
MIC (Streptococcus pyogenes [4]): > 64 µg/mL
MIC (Bacillus pumilus): > 64 µg/mL
MIC (Staphylococcus aureus [5]): > 64 µg/mL
MIC (Escherichia coli): > 64 µg/mL
MIC (Pseudomonas aeruginosa): > 64 µg/mL
MIC (Staphylococcus aureus [6]): > 64 µg/mL

C[n+]1c2ccccc2c(Nc2ncccn2)c2ccccc21.[Cl-]
MIC (Bacillus subtilis): > 64 µg/mL
MIC (Staphylococcus aureus [1]): > 64 µg/mL
MIC [2]: > 64 µg/mL
MIC (Streptococcus pyogenes [3]): > 64 µg/mL
MIC (Streptococcus pyogenes [4]): > 64 µg/mL
MIC (Bacillus pumilus): > 64 µg/mL
MIC (Staphylococcus aureus [5]): > 64 µg/mL
MIC (Escherichia coli): > 64 µg/mL
MIC (Pseudomonas aeruginosa): > 64 µg/mL
MIC (Staphylococcus aureus [6]): > 64 µg/mL

CCNc1c2ccccc2[n+](C)c2ccccc12.[Cl-]
MIC (Bacillus subtilis): 64 µg/mL
MIC (Staphylococcus aureus [1]): > 64 µg/mL
MIC [2]: > 64 µg/mL
MIC (Streptococcus pyogenes [3]): 64 µg/mL
MIC (Streptococcus pyogenes [4]): 64 µg/mL
MIC (Bacillus pumilus): > 64 µg/mL
MIC (Staphylococcus aureus [5]): > 64 µg/mL
MIC (Escherichia coli): > 64 µg/mL
MIC (Pseudomonas aeruginosa): > 64 µg/mL
MIC (Staphylococcus aureus [6]): > 64 µg/mL
